Assay results from ChEMBL document CHEMBL2016564, “Conformationally restricted novel pyrazole derivatives: synthesis of 1,8-disubstituted 5,5-dimethyl-4,5-dihydro-1H-benzo[g]indazoles as a new class of PDE4 inhibitors” (Bioorg Med Chem Lett, 2012).

Columns and labels:
[1] = biological target: 3',5'-cyclic-AMP phosphodiesterase 4D (Homo sapiens) (UniProt Q08499); assay: Inhibition of PDE4D using cAMP as substrate at 30 uM preincubated for 15 mins prior substrate addition measured after 1 hr by […]
Procedure, shortened: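 Commercially sourced PDE4D (0.5 ng) was preincubated 15 min with compound or DMSO vehicle, then incubated 1 h with cAMP substrate. The reaction was halted with stop solution, and detection reagent was added for 10 min in the dark. Luminescence (RLU) was read, and % inhibition = (vehicle RLU − inhibitor RLU)/vehicle RLU × 100.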

[2] = biological target: T1, 3',5'-cyclic-AMP phosphodiesterase 4B (Homo sapiens, UniProt Q07343); assay: Inhibition of recombinant His-tagged PDE4B expressed in Sf9 cells using cAMP as substrate at 30 uM preincubated for 15 mins prior substrate addition measured after 1 hr by […]
Procedure, shortened: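 In-house purified PDE4B (10 ng) was preincubated 15 min with compound or DMSO vehicle, followed by 1 h with cAMP substrate. After stop solution, detection reagent was applied for 10 min in the dark and luminescence (RLU) was read. % inhibition was taken against vehicle-control RLU and reported as the average with SD.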

[3] = biological target: T1, 3',5'-cyclic-AMP phosphodiesterase 4B

3',5'-cyclic-AMP phosphodiesterase 4D (Homo sapiens), sequence (Q08499 whole entry): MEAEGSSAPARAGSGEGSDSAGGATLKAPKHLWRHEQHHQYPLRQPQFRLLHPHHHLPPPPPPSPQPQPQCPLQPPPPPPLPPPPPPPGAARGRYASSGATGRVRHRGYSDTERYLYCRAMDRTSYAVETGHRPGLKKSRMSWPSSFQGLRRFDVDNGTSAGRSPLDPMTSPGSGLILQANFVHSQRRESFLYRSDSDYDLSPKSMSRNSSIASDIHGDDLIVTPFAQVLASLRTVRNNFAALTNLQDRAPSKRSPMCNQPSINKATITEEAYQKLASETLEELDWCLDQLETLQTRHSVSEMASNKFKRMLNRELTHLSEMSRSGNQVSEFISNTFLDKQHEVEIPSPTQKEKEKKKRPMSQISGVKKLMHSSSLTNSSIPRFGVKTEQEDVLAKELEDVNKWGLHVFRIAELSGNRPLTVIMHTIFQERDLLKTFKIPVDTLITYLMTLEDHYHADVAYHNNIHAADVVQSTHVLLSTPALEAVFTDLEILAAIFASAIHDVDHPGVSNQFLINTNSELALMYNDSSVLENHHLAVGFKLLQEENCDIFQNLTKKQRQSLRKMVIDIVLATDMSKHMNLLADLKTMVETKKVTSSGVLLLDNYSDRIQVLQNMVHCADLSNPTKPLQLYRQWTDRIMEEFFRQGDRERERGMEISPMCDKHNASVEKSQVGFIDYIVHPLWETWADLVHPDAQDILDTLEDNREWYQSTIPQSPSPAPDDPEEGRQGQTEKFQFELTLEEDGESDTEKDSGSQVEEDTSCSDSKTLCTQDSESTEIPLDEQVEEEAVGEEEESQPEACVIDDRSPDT
T1 sequence (Q07343 whole entry): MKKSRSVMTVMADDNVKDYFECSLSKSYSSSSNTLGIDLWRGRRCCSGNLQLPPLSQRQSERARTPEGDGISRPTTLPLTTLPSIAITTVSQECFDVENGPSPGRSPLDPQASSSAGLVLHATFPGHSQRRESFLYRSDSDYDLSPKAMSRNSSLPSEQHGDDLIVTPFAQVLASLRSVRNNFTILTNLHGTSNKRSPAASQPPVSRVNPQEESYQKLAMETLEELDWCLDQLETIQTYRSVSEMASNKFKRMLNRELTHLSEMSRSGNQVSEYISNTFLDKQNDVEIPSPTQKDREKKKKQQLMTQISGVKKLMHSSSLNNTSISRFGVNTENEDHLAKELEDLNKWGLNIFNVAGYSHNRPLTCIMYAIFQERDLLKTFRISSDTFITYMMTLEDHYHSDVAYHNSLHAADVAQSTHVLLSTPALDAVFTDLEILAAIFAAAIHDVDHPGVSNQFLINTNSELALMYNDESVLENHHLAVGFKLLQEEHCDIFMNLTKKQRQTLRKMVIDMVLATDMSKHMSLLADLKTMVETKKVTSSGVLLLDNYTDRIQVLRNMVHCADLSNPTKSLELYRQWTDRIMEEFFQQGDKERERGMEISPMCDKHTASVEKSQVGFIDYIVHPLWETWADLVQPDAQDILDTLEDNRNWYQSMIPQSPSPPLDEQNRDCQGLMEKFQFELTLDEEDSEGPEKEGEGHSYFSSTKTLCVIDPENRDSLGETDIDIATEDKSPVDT

SMILES | inhibition [1] [%] | inhibition [2] [%] | IC50 [3] [µM]
CC1(C)Cc2cnn(C(C)(C)C)c2-c2cc(Br)ccc21 | 41.7 | 71.4 | –
CC1(C)Cc2cnn(-c3ccc(F)cc3)c2-c2cc(NS(C)(=O)=O)ccc21 | – | 75.1 | –
Cc1cccc(-n2ncc3c2-c2cc([N+](=O)[O-])ccc2C(C)(C)C3)c1C | 54.9 | 72.7 | –
CC(C)n1ncc2c1-c1cc(Br)ccc1C(C)(C)C2 | – | 56.8 | –
Cc1ccc(-n2ncc3c2-c2cc([N+](=O)[O-])ccc2C(C)(C)C3)cc1 | – | 68.2 | –
CC1(C)Cc2cnn(-c3ccc(F)cc3)c2-c2cc(NS(=O)(=O)c3ccccc3)ccc21 | – | 75.6 | –
CC1(C)Cc2cnn(-c3ccc(F)cc3)c2-c2cc([N+](=O)[O-])ccc21 | – | 66.8 | –
CC1(C)Cc2cnn(-c3ccccc3)c2-c2cc([N+](=O)[O-])ccc21 | 55.8 | 72.1 | –
CC1(C)Cc2cnn(-c3ccccc3)c2-c2cc(Br)ccc21 | 50 | 76.2 | 4.57

Results, then the molecule that gave them:

inhibition [1] [%] | inhibition [2] [%] | IC50 [3] [µM] | SMILES
65.4 | 72.2 | – | CC1(C)Cc2cnn(-c3ccc(F)cc3)c2-c2cc(Br)ccc21
– | 64.9 | – | Cc1ccc(-n2ncc3c2-c2cc(Br)ccc2C(C)(C)C3)cc1
– | 60.3 | – | CC1(C)Cc2cnn(-c3ccc(Br)cc3)c2-c2cc(Br)ccc21
– | 42.2 | – | CC1(C)Cc2cnn(-c3ccc(C(F)(F)F)cc3)c2-c2cc(Br)ccc21
– | 68.1 | – | CC1(C)Cc2cnn(-c3ccc(Cl)cc3)c2-c2cc(Br)ccc21
